Measured values taken from article PMC3912990 (Current biology : CB, 2014).

Experiments:
Assay in all cases: FLIPR intracellular Ca2+, agonist mode
Assay type in all cases: cell-based
κ-opioid receptor = κ-opioid receptor (Homo sapiens, UniProt P41145)
In short: (§1)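 Human opioid receptor cDNA in pcDNA3.1(−), stably expressed in HEK293T cells grown in DMEM with 10% FBS. Test compound was dissolved in DMSO, diluted in FLIPR buffer and added automatically within 4 sec. Intracellular Ca2+ was monitored over 4 min (excitation 488 nm, emission 520 nm), and data were recorded as fluorescence (arbitrary units) versus time.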

μ-opioid receptor = μ-opioid receptor (Homo sapiens, UniProt P35372); details: stable HEK293T line
In short: as §1

δ-opioid receptor = δ-opioid receptor (Homo sapiens, UniProt P41143)
In short: as §1

Chain of μ-opioid receptor (P35372 whole entry): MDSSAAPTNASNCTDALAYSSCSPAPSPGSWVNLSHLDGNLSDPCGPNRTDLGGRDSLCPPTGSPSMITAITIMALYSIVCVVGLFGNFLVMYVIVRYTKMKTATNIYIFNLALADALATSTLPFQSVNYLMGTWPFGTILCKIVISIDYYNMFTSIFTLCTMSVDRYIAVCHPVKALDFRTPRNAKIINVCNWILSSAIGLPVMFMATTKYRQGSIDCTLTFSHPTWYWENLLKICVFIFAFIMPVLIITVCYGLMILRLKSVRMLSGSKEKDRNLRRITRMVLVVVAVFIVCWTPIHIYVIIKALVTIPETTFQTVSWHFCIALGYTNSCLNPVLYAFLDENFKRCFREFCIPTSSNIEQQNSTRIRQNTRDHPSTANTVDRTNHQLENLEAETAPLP
Chain of κ-opioid receptor (P41145 whole entry): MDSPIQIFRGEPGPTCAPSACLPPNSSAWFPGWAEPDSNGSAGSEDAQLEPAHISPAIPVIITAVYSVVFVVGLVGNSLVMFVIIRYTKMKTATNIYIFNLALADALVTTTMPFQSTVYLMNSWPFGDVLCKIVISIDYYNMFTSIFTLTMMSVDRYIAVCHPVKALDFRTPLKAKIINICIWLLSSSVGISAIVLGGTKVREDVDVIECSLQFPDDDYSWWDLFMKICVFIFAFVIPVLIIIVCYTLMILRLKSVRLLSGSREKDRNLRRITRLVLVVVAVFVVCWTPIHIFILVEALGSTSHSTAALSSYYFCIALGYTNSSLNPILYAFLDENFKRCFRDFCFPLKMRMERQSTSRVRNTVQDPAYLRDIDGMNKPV
Chain of δ-opioid receptor (P41143 whole entry): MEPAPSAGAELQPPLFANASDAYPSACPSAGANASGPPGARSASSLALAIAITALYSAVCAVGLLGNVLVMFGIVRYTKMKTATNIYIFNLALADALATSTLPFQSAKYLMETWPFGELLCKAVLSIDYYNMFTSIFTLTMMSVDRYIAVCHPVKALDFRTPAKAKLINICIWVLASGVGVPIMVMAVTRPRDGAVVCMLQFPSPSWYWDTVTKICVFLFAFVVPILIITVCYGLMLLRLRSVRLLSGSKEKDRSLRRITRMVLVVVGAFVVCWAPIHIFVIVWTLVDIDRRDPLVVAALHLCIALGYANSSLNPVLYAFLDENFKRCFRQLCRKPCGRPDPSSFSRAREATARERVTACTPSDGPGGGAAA

For `COc1cc2c(cc1O)CC[n+]1cc3c(OC)c(OC)ccc3c(C)c1-2` [DHCB], the EC50 (κ-opioid receptor) was > 500 µM, the “Opioid Agonist (EC50, μM) / μ” value (μ-opioid receptor) was 100 (74~136) μM and the EC50 (δ-opioid receptor) was > 500 µM.
